According to ChEMBL document CHEMBL4196235, “SAR of 4-Alkoxybenzoic Acid Inhibitors of the Trypanosome Alternative Oxidase” (ACS Med Chem Lett, 2018):
In brackets after ≈: the same amount, converted by molar mass. Activity calls are given as the source filed them. The calls are words filed in the database; no cut-off is given here.

What was measured:
[1] = target: T1, Alternative oxidase, mitochondrial (Trypanosoma brucei brucei, UniProt Q26710); assay: Inhibition of recombinant Trypanosoma brucei brucei alternative oxidase using ubiquinol-1 as substrate incubated for 2 mins followed by substrate addition by spectrophotometric method
T1 sequence (Q26710 whole entry): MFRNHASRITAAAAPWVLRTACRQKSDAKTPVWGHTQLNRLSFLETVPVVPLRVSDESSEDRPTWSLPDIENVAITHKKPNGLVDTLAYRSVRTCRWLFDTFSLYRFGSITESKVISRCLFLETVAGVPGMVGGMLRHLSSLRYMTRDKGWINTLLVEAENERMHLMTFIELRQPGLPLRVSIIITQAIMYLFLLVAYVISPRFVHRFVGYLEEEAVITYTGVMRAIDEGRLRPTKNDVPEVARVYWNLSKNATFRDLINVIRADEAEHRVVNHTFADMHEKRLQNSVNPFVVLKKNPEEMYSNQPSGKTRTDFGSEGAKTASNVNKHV
Method in brief: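 The assay measured inhibition of the ubiquinol oxidase activity of purified recombinant ∆MTS-TAO from T. b. brucei.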

[2] = system: Trypanosoma brucei brucei; assay: Antiparasitic activity against bloodstream trypomastigote stage of wild type Trypanosoma brucei brucei Lister 427 after 48 hrs by resazurin dye based fluorescence assay; assay type: functional, organism-based
Method in brief: (§1)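 Bloodstream trypomastigotes of T. b. brucei s427 (wild type) were tested, both with and without glycerol. EC50 values are the mean of 3 experiments ± SEM.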

[3] = Cytotoxicity against HEK293T cells after 30 hrs by resazurin dye based fluorescence assay; assay type: cell-based, HEK-293T; settings: human
Method in brief: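 Cytotoxicity was measured on human embryonic kidney (HEK) cells and reported as CC50. Values are the mean of 3 experiments ± SEM.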

[4] = Selectivity index, ratio of CC50 for HEK293T cells to EC50 for bloodstream trypomastigote stage of wild type Trypanosoma brucei brucei Lister 427; assay type: toxicity; settings: human; read-out: Ratio CC50/EC50
Method in brief: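 The selectivity index was calculated as CC50 in HEK cells divided by EC50 against wild-type T. b. brucei s427 bloodstream trypomastigotes.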

[5] = system: Trypanosoma brucei brucei; assay: Resistant factor, ratio of EC50 for bloodstream trypomastigote stage of wild-type Trypanosoma brucei brucei Lister 427 assessed as inhibition of respiration in presence of glycerol to EC50 for bloodstream trypomastigote stage of wild-type Trypanosoma brucei brucei Lister 427 assessed as inhibition of respiration in absence of glycerol; assay type: functional
[6] = Selectivity index, ratio of CC50 for HEK293T cells to EC50 for pentamidine-resistant bloodstream trypomastigote stage of Trypanosoma brucei brucei harboring AQP1 to 3 deletions; assay type: toxicity; settings: human; read-out: Ratio CC50/EC50
[7] = system: Trypanosoma brucei brucei; assay: Resistance factor, ratio of EC50 for diminazene, pentamidine and melaminophenyl arsenical-resistant bloodstream trypomastigote stage of Trypanosoma brucei brucei B48 harboring TbAT1 deletions to EC50 for bloodstream trypomastigote stage of wild-type Trypanosoma brucei brucei Lister 427; assay type: functional
[8] = system: Trypanosoma brucei brucei; assay: Antiparasitic activity against bloodstream trypomastigote stage of wild type Trypanosoma brucei brucei Lister 427 at 100 uM after 48 hrs by resazurin dye based fluorescence assay; assay type: functional, organism-based
[9] = system: Trypanosoma brucei brucei; assay: Resistant factor, ratio of EC50 for pentamidine-resistant bloodstream trypomastigote stage of Trypanosoma brucei brucei harboring AQP1 to 3 deletions to EC50 for bloodstream trypomastigote stage of wild-type Trypanosoma brucei brucei Lister 427 in presence of glycerol; assay type: functional
[10] = Dissociation constant, pKa of the compound; assay type: physicochemical
[11] = target: T1, Alternative oxidase, mitochondrial; assay: Binding affinity to recombinant Trypanosoma brucei brucei 427 alternative oxidase expressed in Escherichia coli BL21 cells using ubiquinol-1 as substrate by spectrophotometric method
[12] = system: Trypanosoma brucei brucei; assay: Antiparasitic activity against bloodstream trypomastigote stage of wild type Trypanosoma brucei brucei Lister 427 after 48 hrs in presence of glycerol by resazurin dye based fluorescence assay; assay type: functional; settings: Lister 427, 48 h; method in brief: as §1

| Structure (SMILES) | IC50 [1] [µM] | EC50 ([2]; Lister 427, 48 h) [µM] | CC50 at 30 h [3] [µM] | selectivity ratio [4] | Ratio EC50 [7] | further results |
| --- | --- | --- | --- | --- | --- | --- |
| Cc1cc(OCCCCCCCCCCCCC[P+](c2ccccc2)(c2ccccc2)c2ccccc2)cc(O)c1C(=O)O.[Br-] | 0.0042 | 0.013 | 0.83 | 64 | <1 | Ratio EC50 [5]: <1; selectivity ratio [6]: 230 |
| COC(=O)c1ccc(OC/C(C)=C/CC/C(C)=C/CO)cc1C | 1.69 | – | > 100 | – | <1 | Activity [8]: inactive |
| COC(=O)c1c(C)cc(OCCCCCCCCCCCCC[P+](c2ccccc2)(c2ccccc2)c2ccccc2)cc1O.[Br-] | – | – | – | – | <1 | Ratio EC50 [9]: >2 |
| COC(=O)c1cc(OCCCCCCCCCCCCC[P+](c2ccccc2)(c2ccccc2)c2ccccc2)ccc1O.[Br-] | 0.012 | 0.028 | 0.64 | – | <1 | – |
| C/C(=C\CO)CC/C=C(\C)COc1ccc(C(=O)O)c(O)c1 | 2.1 | – | – | – | <1 | Activity [8]: inactive; pKa [10]: < 5 |
| O=Cc1ccc(OCCCCCCCCCCCCC[n+]2cccc3ccccc32)cc1O | 1.23 | 1.75 | > 200 | > 114 | – | – |
| COC(=O)c1ccc(OCCCCCCCCCCCCCBr)cc1O | > 5 | 8.1 | 28.6 | 3.5 | <1 | Ratio EC50 [5]: <1 |
| COC(=O)c1ccc(OCCCCCCCCCCCCCBr)cc1F | – | – | – | – | <1 | Activity [2]: inactive |
| C/C(=C\CO)CC/C=C(\C)COc1ccc(C(=O)O)c(F)c1 | 1.1 | – | – | – | <1 | Activity [8]: inactive; pKa [10]: < 5 |
| Cc1cc(OCCCCCCCCCCCCC[P+](c2ccccc2)(c2ccccc2)c2ccccc2)ccc1C(=O)O.[Br-] | > 5 | 0.19 | 4.24 | 22 | <1 | Ratio EC50 [5]: <1 |
| O=C(O)c1ccc(OCCCCCCCCCCCCC[P+](c2ccccc2)(c2ccccc2)c2ccccc2)cc1F.[Br-] | > 5 | 0.037 | 8.35 | 225 | <1 | Ratio EC50 [9]: >2 |
| Cc1cc(OCCCCCCCCCCCCC[n+]2cccc3ccccc32)ccc1C(=O)O.[Br-] | > 5 | 10.6 | 24.4 | 2.3 | <1 | – |
| COC(=O)c1ccc(OCCCCCCCCCCCCC[P+](c2ccccc2)(c2ccccc2)c2ccccc2)cc1C.[Br-] | > 5 | 0.018 | 0.35 | 19 | <1 | Ratio EC50 [9]: >2 |
| CCOC(=O)c1c(C)cc(OCCCCCCCCCCCCCBr)cc1O | > 5 | 8.9 | 29.6 | 3.3 | <1 | Ratio EC50 [5]: <1 |
| COC(=O)c1ccc(OCCCCCCCCCCCCC[n+]2cccc3ccccc32)cc1F.[Br-] | > 5 | 2.4 | 3.36 | 1.4 | <1 | Ratio EC50 [5]: <1 |
| CC(C)=CCOc1ccc(C(=O)O)c(O)c1 | – | – | – | – | – | Ki [11]: 5 µM |
| CC(=O)OC/C=C(\C)CC/C=C(\C)COC(=O)c1ccc(O)cc1O | 0.0091 | – | > 20 | – | <1 | Ratio EC50 [5]: <1 |
| COc1cc(OCCCCCCCCCCCCCBr)cc(O)c1C=O | 2.3 | – | – | – | <1 | Activity [8]: inactive |
| COC(=O)c1ccc(OC/C(C)=C/CC/C(C)=C/CO)cc1O | – | – | – | – | <1 | – |
| COC(=O)c1ccc(OCCCCCCCCCCCCC[n+]2cccc3ccccc32)cc1C.[Br-] | > 5 | 0.16 | 0.3 | 1.9 | <1 | – |
| C/C(=C\CO)CC/C=C(\C)COc1ccc(C(=O)O)cc1 | 2.4 | – | – | – | <1 | Activity [8]: inactive; pKa [10]: < 5 |

| Structure (SMILES) | IC50 [1] [µM] | EC50 ([2]; Lister 427, 48 h) [µM] | CC50 at 30 h [3] [µM] | selectivity ratio [4] | Ratio EC50 [7] | further results |
| --- | --- | --- | --- | --- | --- | --- |
| O=C(NO)c1ccccc1O [SALICYLHYDROXAMIC ACID] | – | 62.9 | – | – | – | – |
| COC(=O)c1ccc(OCCCCCCCCCC[P+](c2ccccc2)(c2ccccc2)c2ccccc2)cc1O.[Br-] | > 5 | 0.002 | 0.44 | 184 | <1 | – |
| C/C(=C\Cc1c(O)c(Cl)c(C)c(C=O)c1O)CC/C=C(\C)[C@@H]1CC(=O)C(C)(C)O1 [ASCOFURANONE] | – | – | – | – | – | MIC ([2]; Lister 427, 48 h): 250 µM (≈ 105 µg/mL); MIC [12]: 0.03 µM |
| COC(=O)c1ccc(OCCCCCCCCCCCCC[P+](c2ccccc2)(c2ccccc2)c2ccccc2)cc1F.[Br-] | 0.74 | 0.05 | 0.22 | 4.5 | <1 | Ratio EC50 [9]: >2 |
| COC(=O)c1ccc(OCCCCCCCCCCCCC[P+](c2ccccc2)(c2ccccc2)c2ccccc2)cc1O.[Br-] | 0.015 | 0.018 | – | – | <1 | – |
| COC(=O)c1ccc(OC/C(C)=C/CC/C(C)=C/COC(C)=O)cc1F | – | – | – | – | <1 | – |
| O=Cc1ccc(OCCCCCCCCCCCCCBr)cc1O | 0.073 | 17.6 | – | – | – | – |
| C/C(=C\CO)CC/C=C(\C)CC/C=C(\C)COc1cc(C)c(C(=O)O)c(O)c1 | 0.0031 | – | – | – | <1 | Activity [8]: inactive; pKa [10]: < 5 |
| N=C(N)c1ccc(OCCCCCOc2ccc(C(=N)N)cc2)cc1 [PENTAMIDINE] | – | 0.0042 | – | – | – | – |
| COC(=O)c1ccc(OCCCCCCCCCCCCCBr)cc1C | – | – | – | – | <1 | Activity [2]: inactive |
| COC(=O)c1ccc(OC/C(C)=C/CC/C(C)=C/COC(C)=O)cc1O | > 5 | 19.3 | 31.8 | 1.7 | <1 | – |
| COC(=O)c1ccc(OC/C(C)=C/CC/C(C)=C/CO)cc1F | > 5 | – | > 100 | – | <1 | Activity [8]: inactive |
| O=C(O)c1ccc(OCCCCCCCCCC[P+](c2ccccc2)(c2ccccc2)c2ccccc2)cc1O.[Br-] | > 5 | 0.73 | 8.2 | 11 | <1 | Ratio EC50 [5]: <1 |
| CC(=O)OC/C=C(\C)CC/C=C(\C)COC(=O)c1ccc(OC/C(C)=C/CC/C(C)=C/COC(C)=O)cc1O | > 5 | – | – | – | <1 | – |
| C/C(=C\CO)CC/C=C(\C)COc1ccc(C(=O)O)c(C)c1 | 0.92 | – | – | – | <1 | Activity [8]: inactive; pKa [10]: < 5 |
| CCOC(=O)c1c(C)cc(OCCCCCCCCCCCCC[n+]2cccc3ccccc32)cc1O.[Br-] | > 5 | 0.29 | 0.61 | 2.1 | <1 | – |
| CCOC(=O)c1c(C)cc(OC/C(C)=C/CC/C(C)=C/CC/C(C)=C/COC(C)=O)cc1O | > 5 | 6.6 | 20.8 | 3.1 | <1 | – |
| COC(=O)c1ccc(OC/C(C)=C/CC/C(C)=C/COC(C)=O)cc1C | > 5 | 17 | 45.1 | 2.7 | <1 | – |
| O=C(O)c1ccc(OCCCCCCCCCCCCC[P+](c2ccccc2)(c2ccccc2)c2ccccc2)cc1O.[Br-] | > 5 | 0.086 | 19.6 | 227 | <1 | Ratio EC50 [9]: >2 |
| CCOC(=O)c1ccc(OC/C(C)=C/CC/C(C)=C/CO)cc1O | > 5 | – | – | – | <1 | – |
